For seven molecules, IC50 and MIC results are on record in ChEMBL document CHEMBL1773014, “Cytotoxic pentacyclic and tetracyclic aromatic sesquiterpenes from Phomopsis archeri” (J Nat Prod, 2011).

One experiment has as its system Plasmodium falciparum. In words: Antimalarial activity against multidrug-resistant Plasmodium falciparum K1 assessed as reduction in uptake of [3H]-hypoxanthine by microculture radioisotope technique. The experiment is classed as functional, organism-based. In outline: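 P. falciparum K1 (multidrug-resistant) cultured by the Trager–Jensen method and tested in vitro by microculture radioisotope technique. Parasite growth read as [3H]-hypoxanthine uptake. IC50 taken as the concentration giving 50% reduction in growth. Dihydroartemisinin served as the reference standard.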

Experiment [1] can be described thus: Cytotoxicity against human KKU-M213 cells by sulforhodamine B assay. Format: functional, cell-based. A general note: Sulforhodamine B stains cellular protein and so reports cell mass.
The nature of experiment [2]: Cytotoxicity against human KKU-M214 cells by sulforhodamine B assay. Format: functional, cell-based.
In a further experiment the test system is KB. In words: Cytotoxicity against human KB cells by sulforhodamine B assay. The experiment is classed as functional, cell-based.
Experiment [3] concerns Mycobacterium tuberculosis. In words: Antimycobacterial activity against Mycobacterium tuberculosis H37Ra by microplate alamar blue assay. Format: functional.
Experiment [4] is described as follows: Cytotoxicity against human KKU100 cells by sulforhodamine B assay. Format: functional, cell-based.
A short description of experiment [5]: Cytotoxicity against human KKU-M139 cells by sulforhodamine B assay. Format: functional, cell-based.
Experiment [6] in a line: Cytotoxicity against human KKU-M156 cells by sulforhodamine B assay. The experiment is classed as functional, cell-based.

Converted amounts (≈) assume the structure as drawn.

A word on the IC50: it is the point on the concentration scale where inhibition reaches its midpoint. As for `C[C@H]1[C@@H](O)O[C@@H]2O[C@@]3(C)CC[C@H]4[C@H](C)CC[C@@H]1[C@@]24OO3` [ARTENIMOL], the IC50 in the experiment with Plasmodium falciparum was 4.4 nM.
For `Cc1c2ccncc2c(C)c2c1[nH]c1ccccc12` [ELLIPTECINE], the IC50 in experiment [1] worked out at 0.3 µg/mL (≈ 1.22 µM); in experiment [2] it was 0.21 µg/mL (≈ 0.853 µM); in the experiment with KB, 0.19 µg/mL (≈ 0.771 µM).
In general, MIC refers to the lowest concentration found to suppress growth. A lower MIC goes with a more susceptible organism. For `NNC(=O)c1ccncc1` [ISONIAZID], the MIC in experiment [3] was 0.23 µg/mL (≈ 1.68 µM).
Regarding `CC(=O)O[C@H]1CC[C@]2(C)[C@H]3Cc4c(O)cc5c(c4O[C@@]3(C)CC[C@H]2C1(C)C)COC5=O` [KAMPANOL A], the IC50 was 19.6 µg/mL (≈ 45.7 µM) in experiment [1]; over 20 µg/mL in experiment [2]; over 20 µg/mL in experiment [4]; over 20 µg/mL in experiment [5]; over 20 µg/mL in experiment [6].
For `CC1(C)[C@@H](O)CC[C@]2(C)[C@H]3Cc4c(O)cc5c(c4O[C@@]3(C)CC[C@@H]12)COC5=O` [PHOMOARCHERIN A], the IC50 in experiment [1] is 16.6 µg/mL (≈ 43 µM); in experiment [2] it was over 20 µg/mL; in experiment [4], over 20 µg/mL; in experiment [5] it was over 20 µg/mL; in experiment [6] it was over 20 µg/mL; with Plasmodium falciparum, over 20 µg/mL. Moreover, the IC50 with KB amounted to 42.1 µg/mL (≈ 109 µM). In experiment [3], this molecule returned an MIC of over 200 µg/mL.
As for `CC1(C)C(=O)CC[C@]2(C)[C@H]3Cc4c(O)cc5c(c4O[C@@]3(C)CC[C@@H]12)COC5=O` [PHOMOARCHERIN B], the IC50 in experiment [1] was over 20 µg/mL; in experiment [2], 5 µg/mL (≈ 13 µM); in experiment [4] it was 8 µg/mL (≈ 20.8 µM); in experiment [5] it was 0.1 µg/mL (≈ 0.26 µM); in experiment [6], 2 µg/mL (≈ 5.2 µM); in the experiment with Plasmodium falciparum, 0.79 µg/mL. Moreover, 9.4 µg/mL (≈ 24.4 µM) corresponded to half-maximal inhibition with KB (IC50). The molecule also displayed an MIC in experiment [3] of 50 µg/mL (≈ 130 µM).
As to `Cc1cc(O)c2c(c1C=O)O[C@@]1(C)CC[C@H]3C(C)(C)C(=O)CC[C@]3(C)[C@H]1C2` [PHOMOARCHERIN C], the IC50 in experiment [1] turned out to be 15.4 µg/mL (≈ 41.6 µM); in experiment [2], 18.8 µg/mL (≈ 50.7 µM); in experiment [4] it was 8.9 µg/mL (≈ 24 µM); in experiment [5], 8.9 µg/mL (≈ 24 µM); in experiment [6], 18 µg/mL (≈ 48.6 µM).
